Screens deposited in PubChem by several laboratories.
C8 TRAIL sens: viability loss with TRAIL in NB7+C8 cells, primary screen, TRAIL sensitizer project, cell-based, ATPlite luminescence | inhibition (viability loss, TRAIL sensitization), % at 10 µM | 360,000 compounds, 1% hits | AID 624354, 2012;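 active = compounds causing at least 50% loss of cell viability in the single-dose screen, relative to plate controls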
PPC-1+TRAIL kill: compounds killing PPC-1 cancer cells with TRAIL present, primary screen, TRAIL potentiator project, ATPLite luminescence, uHTS | PPC-1 cells + TRAIL, ATPLite viability luminescence | cell killing (% activity), % at 4 µM or 5 µM | 220,000 compounds, 0.41% hits | AID 1443, 2008;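 active = cell killing above 50% in the first pass at 4 µM, then a duplicate retest at 5 µM averaging 50% or more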;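 also: plate controls were cells with TRAIL plus DMSO for no effect and medium-only wells lacking cells for full effect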
FLuc inh counter: firefly luciferase enzyme inhibitors, primary screen, artefact control for luciferase-based inhibitor screens, biochemical, luminescence, ATPLite. 200,000 compounds, 1.5% hits. 10 min. Luciferin 4-monooxygenase (Photinus pyralis), P08659. inhibition, % at 10 µM;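 active = inhibition above about 50% when tested at 10 µM, limit read from the data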
Target sequence (P08659 whole entry, looked up): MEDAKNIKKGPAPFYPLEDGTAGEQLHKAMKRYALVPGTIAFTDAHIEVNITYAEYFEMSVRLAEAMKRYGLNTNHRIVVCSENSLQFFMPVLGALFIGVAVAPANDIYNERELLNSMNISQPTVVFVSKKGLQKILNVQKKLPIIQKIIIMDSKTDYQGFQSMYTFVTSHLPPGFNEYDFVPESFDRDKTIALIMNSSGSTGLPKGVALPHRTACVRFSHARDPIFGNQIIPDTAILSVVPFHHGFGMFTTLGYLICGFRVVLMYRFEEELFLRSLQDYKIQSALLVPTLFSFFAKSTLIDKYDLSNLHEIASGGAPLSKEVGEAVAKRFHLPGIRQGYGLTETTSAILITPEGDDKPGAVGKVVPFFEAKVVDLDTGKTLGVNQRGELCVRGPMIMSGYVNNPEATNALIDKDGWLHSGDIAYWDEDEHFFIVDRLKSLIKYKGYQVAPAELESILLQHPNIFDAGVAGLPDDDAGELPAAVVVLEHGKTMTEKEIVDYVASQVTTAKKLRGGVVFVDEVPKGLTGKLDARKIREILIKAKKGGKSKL
FLuc stim CS: FLuc activators, initial screening, artefact control for FLuc-dependent activation tests, biochemical, ATPlite luminescence; activation factor at 10 µM; AID 1027, 2008; ATPlite luciferase biochemical, 10 min; 0 = ATP-free wells, 1 = DMSO control; Luciferin 4-monooxygenase (Photinus pyralis), P08659; 200,000 tested, under 10 active;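 active = luciferase activation factor, scaled between plate controls, of at least 2 with compound at 10 µM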
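Assay system – cell-free luciferase reagent · Medium – PBS-based ATP solution · Dosing – test compounds dosed from 2 mM stocks in 100% DMSO · Timing – 10 min, room temperature · Technique – light output (luminescence) · Measure – luminescence gain marking luciferase activators · Controls – No-ATP low control, compound-free enzyme-plus-ATP high control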
HSP90 inh: HSP90 inhibitors, primary screen, cell lysate, luminescence | Heat shock protein HSP 90 (rabbit reticulocyte lysate; luciferase refolding) | Rabbit reticulocyte lysate, luciferase refolding luminescence, 3 h | inhibition, % at 5.6 µM | 290,000 compounds, 0.91% hits | AID 1789, 2009;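 active = inhibition above the screen-wide mean plus 3 SD, computed separately per campaign, cut at about 16% in these data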;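 also: 0% = DMSO wells and 100% = 60 µM geldanamycin wells; inhibitors lower the luminescence because luciferase stays unfolded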
* hit, by the source's call. Rows were chosen to be rich in hits. Some 2% of all compounds tested hit in one or more screens of this group.

Screening COc1cccc(/C=C/C(=O)Nc2cccc(C(C)=O)c2)c1OC returned C8 TRAIL sens 49, PPC-1+TRAIL kill 28, FLuc inh counter 68*, FLuc stim CS 0.3 and HSP90 inh -4.
`Cc1cc(C(=O)COC(=O)c2cccc(NS(C)(=O)=O)c2)c(C)n1CC1CCCO1` (stereo not drawn) gave C8 TRAIL sens 59*.
`O=C(N/N=C/c1ccc2c(c1)OCO2)c1cccs1` gave C8 TRAIL sens 41, PPC-1+TRAIL kill 29, FLuc inh counter 75*, FLuc stim CS 0.2 and HSP90 inh 4.
`CCc1nc2ccc(C(=O)NCCN3CCOCC3)cn2c1N(C)Cc1ccc(OC)cc1` gave C8 TRAIL sens -6.
`Cc1ccc(NC(=O)c2cc(C)n(-c3cccc(C)c3)c2C)cc1` gave C8 TRAIL sens 30, PPC-1+TRAIL kill 20, FLuc inh counter 74*, FLuc stim CS 0.3 and HSP90 inh 5.
Screening O=C(NC1CCCCC1)C(c1cccnc1)N(C(=O)CCl)c1ccccc1Cl (stereo not drawn) returned C8 TRAIL sens 15, PPC-1+TRAIL kill 0, FLuc inh counter -10, FLuc stim CS 1.1 and HSP90 inh 6.
Screening COC(=O)C[C@@H]1C=C[C@H](NC(=O)Nc2cc(F)ccc2F)[C@@H](CO)O1 returned C8 TRAIL sens -6.
Screening O=C(NCC1CCCO1)c1csc(Nc2cccc3ccccc23)n1 (stereo not drawn) returned C8 TRAIL sens -2, FLuc inh counter -2, FLuc stim CS 1 and HSP90 inh 2.
`COc1ccc(/C=C/C(=O)Nc2cc(C)nn2-c2nc3ccccc3[nH]2)cc1` gave C8 TRAIL sens 71*, PPC-1+TRAIL kill 49, FLuc inh counter 67*, FLuc stim CS 0.3 and HSP90 inh 1.
Nc1ccc2ncccc2c1 was read as C8 TRAIL sens -9, PPC-1+TRAIL kill 14, FLuc inh counter 2, FLuc stim CS 1 and HSP90 inh -1.
`Cc1ccc(CNc2ccc3c(c2)ncn3C(C)C)cc1` gave C8 TRAIL sens -1, PPC-1+TRAIL kill 14 and HSP90 inh -8.
Screening O=c1oc2ccccc2cc1-c1nc2c(s1)CCCC2 returned C8 TRAIL sens 63*, PPC-1+TRAIL kill 24, FLuc inh counter 67*, FLuc stim CS 0.3 and HSP90 inh 12.
`Nc1c(C(=O)CSc2nc(-c3ccccc3)cs2)c(=O)[nH]c(=O)n1C1CC1` gave C8 TRAIL sens 16.
`C#CC(=O)CC1(CN(Cc2ccccc2)C(=O)OC(C)(C)C)CCCCC1` gave C8 TRAIL sens 94*.
COc1ccccc1-c1cc(C(=O)Nc2cccnc2)no1 was read as C8 TRAIL sens 43, PPC-1+TRAIL kill 46, FLuc inh counter 62*, FLuc stim CS 0.4 and HSP90 inh 1.
For COc1cc(/C=N/NC(=O)c2nnn(-c3nonc3N)c2C(C)C)ccc1OCc1ccccc1 the results were C8 TRAIL sens 23 and HSP90 inh 3.
For CC1=C(C(=O)Nc2ccccc2)C(c2ccc(C)cc2)N=C(Nc2nc3ccccc3o2)N1 (stereo not drawn) the results were C8 TRAIL sens 50*, PPC-1+TRAIL kill 8, FLuc inh counter -7, FLuc stim CS 1.1 and HSP90 inh 2.
For Cc1cc(C)c2c(n1)SCC(=O)N2CC(=O)Nc1cccc(Cl)c1 the results were C8 TRAIL sens 11 and HSP90 inh 31*.
Screening CCc1noc(C)c1C(=O)NC1CC(C)(C)Cc2c1cnn2-c1ccccc1 (stereo not drawn) returned C8 TRAIL sens 6 and HSP90 inh 0.
Screening COc1ccc2c(c1OC)C(=O)N1c3ccccc3SC21 (stereo not drawn) returned C8 TRAIL sens 27, PPC-1+TRAIL kill 5, FLuc inh counter 54*, FLuc stim CS 0.5 and HSP90 inh 0.
Cc1cccc(NCc2cc(Cl)ccc2O)n1 was read as C8 TRAIL sens -2, PPC-1+TRAIL kill 12, FLuc inh counter -5, FLuc stim CS 1.1 and HSP90 inh -3.
`COc1ccccc1/C=N/NC(=O)c1csc(C)c1C` gave C8 TRAIL sens 15, PPC-1+TRAIL kill 8, FLuc inh counter 71*, FLuc stim CS 0.3 and HSP90 inh -13.
COc1ccc(CN2CCOCC2)cc1OC was read as C8 TRAIL sens 1, PPC-1+TRAIL kill -19, FLuc inh counter -4, FLuc stim CS 1 and HSP90 inh -3.
Screening CCCn1c(C)cc(C(=O)Cn2nnc3ccccc3c2=O)c1C returned C8 TRAIL sens 31, PPC-1+TRAIL kill 32, FLuc inh counter 57*, FLuc stim CS 0.4 and HSP90 inh 5.
`Cc1c(CC(=O)NCCCCCC(=O)O)c(=O)oc2cc3c(cc12)CCC(C)(C)O3` gave C8 TRAIL sens 33 and HSP90 inh 3.
For COc1cccc2cc(CC(=O)c3ccc(C)cc3C)c(=O)oc12 the results were C8 TRAIL sens -11 and HSP90 inh -5.
Screening O=C(Nc1ccc(C(=O)NCCCN2CCCCC2)cc1)C1=CSCCO1 returned C8 TRAIL sens -3 and HSP90 inh -3.
For CC(C)Oc1ccc(C(=O)NCCCNC(=O)c2cccnc2)cc1 the results were C8 TRAIL sens -3 and HSP90 inh 3.
For Cc1cc(/C=N/Nc2ccc([N+](=O)[O-])cn2)c(C)n1-c1ccccc1 the results were C8 TRAIL sens -7, PPC-1+TRAIL kill -1, FLuc inh counter -2, FLuc stim CS 1 and HSP90 inh 16*.
Screening O=C(Nc1ccc(N2CCN(C(=O)c3ccccc3)CC2)cc1)c1cc2ccccc2o1 returned C8 TRAIL sens 52*, PPC-1+TRAIL kill -2, FLuc inh counter -8, FLuc stim CS 1.1 and HSP90 inh 0.
For O=C(NC(=S)Nc1ccc(Br)cn1)c1cccs1 the results were C8 TRAIL sens 65*, PPC-1+TRAIL kill 17, FLuc inh counter 72*, FLuc stim CS 0.3 and HSP90 inh -1.
`CC(C)CNC(=O)COCc1cc(-c2ccc3c(c2)OCO3)on1` gave C8 TRAIL sens -11 and HSP90 inh -2.
Cc1ccc(S(=O)(=O)NC(C)(C)CN2CCc3ccccc3C2)cc1 was read as C8 TRAIL sens -14, PPC-1+TRAIL kill -15 and HSP90 inh -1.
